Active and inactive are the calls of the source. The rule behind the calls is not given here. Bounds are passed on as bounds.

For data set [1], the target named is T1, Peroxisome proliferator-activated receptor delta (Homo sapiens) (UniProt Q03181).
T1 sequence (whole entry): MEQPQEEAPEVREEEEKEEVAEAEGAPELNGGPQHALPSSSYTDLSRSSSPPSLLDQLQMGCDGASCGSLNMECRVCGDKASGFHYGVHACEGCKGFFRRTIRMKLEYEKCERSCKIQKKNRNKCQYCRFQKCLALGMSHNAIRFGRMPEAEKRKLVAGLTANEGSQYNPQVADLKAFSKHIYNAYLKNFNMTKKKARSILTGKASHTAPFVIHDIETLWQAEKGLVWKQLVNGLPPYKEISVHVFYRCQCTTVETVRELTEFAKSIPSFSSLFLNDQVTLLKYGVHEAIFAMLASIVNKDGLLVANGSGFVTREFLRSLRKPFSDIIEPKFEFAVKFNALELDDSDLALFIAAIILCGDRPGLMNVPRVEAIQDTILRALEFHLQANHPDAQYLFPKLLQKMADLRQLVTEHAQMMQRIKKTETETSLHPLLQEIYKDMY
Put plainly: Agonist activity at Gal4-fused human PPARdelta LBD transfected in HEK293T cells assessed as maximal relative activation incubated for 14 to 16 hrs by dual-Glo luciferase assay relative to L165,041. Conditions: time 14-16 hrs. In kind it is cell-based. Put shortly:
(§1)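 HEK293T cells transiently transfected with pFR-Luc, pRL-SV40 and Gal4 fusion of human PPAR hinge region plus LBD. Compound added 5 h later in Opti-MEM with 0.1% DMSO, then left overnight (14−16 h). Dual-Glo firefly/Renilla luciferase read, giving RLU. Fold activation is taken against the DMSO control. Max relative activation is set against 1 μM GW7647 (α) or L165,041 (δ). EC50 from a four-parameter fit. Duplicates, ≥3 independent runs.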

Data set [2] addresses T2, Peroxisome proliferator-activated receptor gamma (Homo sapiens, UniProt P37231).
T2 sequence (P37231 whole entry): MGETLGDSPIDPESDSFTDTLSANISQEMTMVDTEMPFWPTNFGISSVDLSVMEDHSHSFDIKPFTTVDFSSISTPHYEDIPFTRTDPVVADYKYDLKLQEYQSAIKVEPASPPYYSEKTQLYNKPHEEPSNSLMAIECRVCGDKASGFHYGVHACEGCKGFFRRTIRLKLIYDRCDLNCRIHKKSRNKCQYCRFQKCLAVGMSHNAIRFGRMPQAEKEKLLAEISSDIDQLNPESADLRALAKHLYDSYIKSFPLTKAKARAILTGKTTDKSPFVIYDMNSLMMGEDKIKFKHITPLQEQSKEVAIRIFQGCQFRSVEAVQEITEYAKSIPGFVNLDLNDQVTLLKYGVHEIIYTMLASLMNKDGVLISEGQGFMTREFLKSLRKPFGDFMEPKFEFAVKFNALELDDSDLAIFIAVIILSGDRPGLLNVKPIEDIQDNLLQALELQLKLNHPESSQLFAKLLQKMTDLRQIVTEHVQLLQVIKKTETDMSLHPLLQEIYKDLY
Put plainly: Agonist activity at Gal4-fused human PPARgamma LBD transfected in HEK293T cells assessed as transcriptional activation incubated for 14 to 16 hrs by dual-Glo luciferase assay. In kind it is cell-based.

Data set [3] has as its target T3, Peroxisome proliferator-activated receptor delta (Homo sapiens, UniProt Q03181).
T3 sequence (Q03181 whole entry): T1 sequence (whole entry)
Kind of data set: Agonist activity at Gal4-fused human PPARdelta LBD transfected in HEK293T cells assessed as transcriptional activation incubated for 14 to 16 hrs by dual-Glo luciferase assay. It counts as cell-based. The procedure, abridged: as §1

Data set [4] has as its target T4, Peroxisome proliferator-activated receptor alpha (Homo sapiens, UniProt Q07869).
T4 sequence (Q07869 whole entry): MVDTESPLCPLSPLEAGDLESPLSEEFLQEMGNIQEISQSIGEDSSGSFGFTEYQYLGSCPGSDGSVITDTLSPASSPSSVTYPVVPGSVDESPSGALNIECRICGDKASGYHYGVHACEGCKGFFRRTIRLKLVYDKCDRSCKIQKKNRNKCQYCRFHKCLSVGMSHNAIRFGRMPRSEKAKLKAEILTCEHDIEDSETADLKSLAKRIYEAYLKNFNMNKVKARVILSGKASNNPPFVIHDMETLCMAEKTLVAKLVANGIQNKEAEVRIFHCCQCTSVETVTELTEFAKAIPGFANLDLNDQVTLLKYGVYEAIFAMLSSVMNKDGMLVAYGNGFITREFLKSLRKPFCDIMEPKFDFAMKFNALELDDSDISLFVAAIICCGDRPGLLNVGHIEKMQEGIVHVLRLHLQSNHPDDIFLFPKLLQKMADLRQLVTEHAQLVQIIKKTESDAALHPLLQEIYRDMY
Kind of data set: Agonist activity at Gal4-fused human PPARalpha LBD transfected in HEK293T cells assessed as transcriptional activation incubated for 14 to 16 hrs by dual-Glo luciferase assay. It counts as cell-based. Put shortly: as §1

For the next data set, the system named is HEK-293T. Put plainly: Cytotoxicity against HEK293T cells assessed as reduction in cell viability at >= 6 uM. It counts as cell-based. The settings on record: human.
Data set [5] addresses T5, Peroxisome proliferator-activated receptor alpha (Homo sapiens) (UniProt Q07869).
T5 sequence (whole entry): T4 sequence (Q07869 whole entry)
Kind of data set: Agonist activity at Gal4-fused human PPARalpha LBD transfected in HEK293T cells assessed as maximal relative activation incubated for 14 to 16 hrs by dual-Glo luciferase assay relative to GW7647. In kind it is cell-based. The settings on record: time 14-16 hrs. The procedure, abridged:
as §1

Data set [6] concerns the target T1, Peroxisome proliferator-activated receptor delta (Homo sapiens). Put plainly: Agonist activity at human Gal4-PPARdelta transfected in HEK293T cells assessed as increase in eGFP fluorescence at 300 nM incubated for 40 hrs by fluorescence microscopic analysis. It counts as cell-based. The procedure, abridged: (§2)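 HEK293T cells transfected separately with UAS-mCherry-NLS plus Gal4-PPARα-LBD, or […]-GFP plus Gal4-PPARδ-LBD. Cells pooled 5 h later and reseeded with compound in 0.1% DMSO. cis form preirradiated 3 min at 365 nm, then held with 75 ms 370 nm pulses every 15 s. Microscope images taken at 40 h. Integrated density set against 1 μM reference agonist. Duplicates, two independent runs.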

Data set [7] deals with T5, Peroxisome proliferator-activated receptor alpha (Homo sapiens). Put plainly: Agonist activity at human Gal4-PPARalpha transfected in HEK293T cells assessed as increase in mCherry fluorescence at 10 nM incubated for 8 hrs followed by irradiation with 460 nm UV light for 3 mins by fluorescence based analysis. In kind it is cell-based. Conditions: filed as agonist. The procedure, abridged:
(§3)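 Live HEK293T cells carrying UAS-mCherry-NLS plus Gal4-PPARα-LBD were treated with compound in 0.1% DMSO. mCherry read (ex 585, em 610 nm) hourly from 8 to 24 h and at 36 h. At 8 h, isomers switched by 3 min illumination at 365 or 460 nm. cis state held by Cell DISCO. Fold intensity against DMSO. n = 3.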

The nature of data set [8]: Photostability of compound assessed as photochemical switch by measuring cis-isoform at 50 uM incubated for 8 hrs followed by irradiation with 365 nm UV light for 3 mins by HPLC analysis. In kind it is physicochemical.
Data set [9] in a line: Microsomal stability in Sprague-Dawley rat liver microsomes assessed as half life at 10 uM measured up to 60 mins in presence of NADPH regenerating system by HPLC-UV analysis. In kind it is ADME, Microsome. The procedure, abridged:
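Compound at 10 μM final, preincubated 5 min at 37 °C in 0.1 M phosphate pH 7.4 with NADPH-regenerating system. Reaction started with Sprague-Dawley rat liver microsomes and stopped with cold methanol at 0, 15, 30 and 60 min. Remaining compound measured by HPLC-UV at 254/280 nm against external calibration. Controls run without NADPH and with heat-inactivated microsomes. Half-life from log-linear fit. Three independent runs.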

In data set [10] the target is T5, Peroxisome proliferator-activated receptor alpha (Homo sapiens). Kind of data set: Agonist activity at human Gal4-PPARalpha transfected in HEK293T cells assessed as increase in mCherry fluorescence at 10 nM measured after 8 to 24 hrs by fluorescence microscopic analysis. In kind it is cell-based. Conditions: filed as agonist, time 8-24 hrs. Put shortly: as §3

Data set [11] has the same target. Put plainly: Agonist activity at human Gal4-PPARalpha transfected in HEK293T cells assessed as increase in mCherry fluorescence at 10 nM incubated for 40 hrs by fluorescence microscopic analysis. It counts as cell-based. Conditions: filed as agonist. The procedure, abridged: as §2
Data set [12] shares this target. Kind of data set: Agonist activity at human Gal4-PPARalpha transfected in HEK293T cells assessed as increase in mCherry fluorescence at 300 nM incubated for 40 hrs by fluorescence microscopic analysis. It counts as cell-based. Conditions: filed as agonist. The procedure, abridged: as §2

With `Cc1ccc(/N=N/c2ccc(OCCc3ccc(OC(C)(C)C(=O)O)cc3)cc2)cc1`, the figures for the max activation in [1] and in data set [5] were 33% and 24%, respectively. The figures for the 50% effective concentration (EC50) in data set [2], in data set [3] and in data set [4] were greater than 10 µM, 1420 nM and 660 nM, respectively. Moreover, the Activity result with HEK-293T is given as “Non-Toxic”.

As for `Cc1cc(/N=N/c2ccccc2)ccc1OCCc1ccc(OC(C)(C)C(=O)O)cc1`, the figures for the max activation in [1] (filed as agonist) and in data set [5] were 45% and 38%, respectively. The outcome in data set [6] was inactive. The outcome in data set [7], in data set [10], in data set [11] and in data set [12] was Active. The Stability entry in [8] is reported as “Stable”. In addition, in [9], the half-life at 10 µM was found to be 103 min. Besides, the EC50 in data set [3] was 540 nM; in data set [4], 7 nM.

A word on the EC50: it is the concentration needed to bring the measured effect to its halfway point. One may read the half-life as the time in which the quantity being followed falls by half.

(Values after ChEMBL document CHEMBL5032512, “A Photohormone for Light-Dependent Control of PPARα in Live Cells” (J Med Chem, 2021).)
